One test has as its system MDA-MB-231 cells. As to the kind of experiment: TRAIL-induced killing / TRAIL sensitization, cell viability. The test is classed as cell-based, human. The essentials:
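MDA-MB-231 cells in DMEM/10% FBS seeded at 5000 cells/well and left to attach overnight. Pre-treated 4 h at 37°C with vehicle (0.1% DMSO) or 5 μM test compound, then TRAIL (up to 100 ng/mL) added for 20 h at 37°C. After 30 min at room temperature, CellTiter-Glo luminescence read. At least triplicate, at least three independent times.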

Test [1] deals with non-canonical NF-κB pathway. As to the kind of experiment: Immunoblot of non-canonical NF-κB pathway. The test is classed as cell-based, human. The settings on record: MDA-MB-231 cells, 5 μM, 24 h, Fig. 4D. Summed up:
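MDA-MB-231 cells grown in DMEM with 10% FBS, exposed to vehicle or 5 μM test compound for 24 h. Cell protein extracts immunoblotted for NIK, phospho-NF-κB2, NF-κB2 and cIAP-1/-2, with Erk 1/2 as loading control. HRP-conjugated anti-rabbit or anti-mouse secondary applied for 1 h, then enhanced chemiluminescence detection.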
On the technique in general: A western blot detects proteins with antibodies after separation by electrophoresis.

Entries after “also recorded” stand apart in the source; their conditions may differ.

Consider `O=Cc1coc2ccccc2c1=O` [3-FC, reference compound], for which the “sensitization to TRAIL” value in the test with MDA-MB-231 cells (3-FC alone with TRAIL, Supp. Fig. S1D) was “results in sensitization to TRAIL”. For the same molecule, in the test on MDA-MB-231 cells (3-FC together with IAP inhibition, Supp. Fig. S1D), the “sensitization to TRAIL with IAP inhibition” value is reported as “induces even greater sensitization”. On to `CN[C@@H](C)C(=O)N[C@H]1CCO[C@H]2CC(C)(C)[C@@H](C(=O)N[C@@H]3CCCc4ccccc43)N2C1=O` [SBI-0636457], for which, in test [1], the NIK levels result is given as “profound induction of NIK levels”; the “phosphorylation and processing of NF-κB2” value is “enhanced phosphorylation and processing of NF-κB2”. In the case of `CC(C)[C@H](NC(=O)[C@H](C)N)C(=O)N[C@@H](C)C(=O)NNc1ccccc1` [MLS-0412113], the “sensitization to TRAIL-mediated cell killing” value in the test on MDA-MB-231 cells (5 μM pre-treatment 4 h, then TRAIL 20 h, Fig. 2B) is reported as “no activity; also recorded: lacked TRAIL sensitizing ability altogether”. Regarding `Cc1ccc(S(=O)(=O)/C=C/C#N)cc1` [BAY 11-7082, reference compound], the “effect of IKK inhibition in the model systems” value in the test on MDA-MB-231 cells (data not shown) is given as “failed to have any effect”.

B1: Tumor Necrosis Factor Related Apoptosis Inducing Ligand (protein, UniProt P50591 1-281, looked up)
Tumor necrosis factor ligand …: MAMMEVQGGPSLGQTCVLIVIFTVLLQSLCVAVTYVYFTNELKQMQDKYSKSGIACFLKEDDSYWDPNDEESMNSPCWQVKWQLRQLVRKMILRTSEETISTVQEKQQNISPLVRERGPQRVAAHITGTRGRSNTLSSPNSKNEKALGRKINSWESSRSGHSFLSNLHLRNGELVIHEKGFYYIYSQTYFRFQEEIKENTKNDKQMVQYIYKYTSYPDPILLMKSARNSCWSKDAEYGLYSIYQGGIFELKENDRIFVSVTNEHLIDMDHEASFFGAFLVG
In the case of B1, the “cell death by TRAIL alone” value with MDA-MB-231 cells (TRAIL alone, up to 100 ng/mL, 20 h, Fig. 2B) is reported as “fails to induce appreciable cell death”.

The values above are taken from paper PMC3947130 (Molecular cancer therapeutics, 2013).
